Bioassay records: PubChem, several laboratories
Most compounds without a hit are left out; they make up all but 4% or so of the library.
MDM2 E3 inh – MDM2-luciferase reporter signal enhancers, primary screen, MDM2 E3 ligase inhibitor project, cell-based, luminescence, 1536-well | E3 ubiquitin-protein ligase Mdm2 (Homo sapiens), Q00987 | cell-based MDM2 ubiquitination luciferase reporter, 2 h; 0 = plate control, 100 = twice control, blank-subtracted | signal enhancement, % at 5 µM | hit rate 0.11% among 210,000;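 active means signal enhancement of 30% or more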;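 further: luminescence tracks abundance of the self-degrading MDM2-luciferase fusion protein; higher signal means inhibition of MDM2 E3 ligase activity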
Target sequence (Q00987 whole entry, looked up, the tested form may be a part): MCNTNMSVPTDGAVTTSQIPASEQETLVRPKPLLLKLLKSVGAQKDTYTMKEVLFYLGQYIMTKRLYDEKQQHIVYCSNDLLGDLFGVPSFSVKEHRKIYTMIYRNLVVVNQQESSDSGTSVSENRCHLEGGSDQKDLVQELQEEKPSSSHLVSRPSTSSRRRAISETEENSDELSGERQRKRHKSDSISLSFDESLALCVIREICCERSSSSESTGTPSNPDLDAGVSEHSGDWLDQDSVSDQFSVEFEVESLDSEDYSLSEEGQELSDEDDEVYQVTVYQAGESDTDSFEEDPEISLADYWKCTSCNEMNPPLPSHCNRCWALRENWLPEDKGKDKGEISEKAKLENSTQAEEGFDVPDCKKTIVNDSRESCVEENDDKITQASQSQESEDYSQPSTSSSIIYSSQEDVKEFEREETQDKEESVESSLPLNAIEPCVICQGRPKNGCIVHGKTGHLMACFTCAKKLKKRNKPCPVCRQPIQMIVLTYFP
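Assay system: stable mammalian line carrying autodegrading MDM2–luciferase fusion reporter; amount: 2000 cells seeded into each well; buffer or medium: DMEM; benchmarks: plate control and blank wells; signal: luciferase luminescence; timing: 2 h compound exposure at 37 °C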
Measles CPE – compounds protecting cells from measles virus cytopathic effect, primary screen, measles RdRp inhibitor project, single point, MLSMR library, absorbance | protection (pct of control), % at 4 µM | AID 841, 2007 | hit rate 1.5% among 140,000 | Measles virus-infected cells, CPE protection; in the data active means protection mostly above about 24%, no sharp cut-off; inactive means mostly below about 26%
RAM network inh – inhibitors of the yeast RAM network, primary screen, dse1pr::URA3 reporter, 5-FOA selection; inhibition, % at 50 µM; S. cerevisiae dse1pr::URA3 reporter, 5-FOA growth OD615, 2 d; analog-sensitive cbk1-as2 kinase mutant strain; hit rate 1.8% among 190,000;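 active means inhibition above a set limit, 3 SD over mean compound inhibition, cut at about 8.4% in these data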;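 further: inhibition rescues growth on 5-FOA so higher OD means more RAM inhibition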
Yeast growth inh – growth inhibitors of yeast BB579 in restrictive medium, primary screen, yeast lifespan-shortening project, S. cerevisiae. OD615, 48 h. hit rate 0.51% among 140,000. inhibition, % at 10 µM;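 active means inhibition above a set limit, 3 SD over the mean compound inhibition, cut at about 44% in these data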
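System: DeaD yeast strain BB579; buffer or medium: CSMM-D dextrose restrictive medium; technique: OD at 615 nm; schedule: 4 h cell preincubation, 48 h compound exposure, 30 °C humidified; doses: single 10 µM dose; controls: amphotericin B 10 µg/mL, positive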
Yeast life ext – compounds extending yeast replicative lifespan, primary screen, S. cerevisiae, OD615. S. cerevisiae growth with nicotinamide; deaD strain in restrictive glucose medium. inhibition of the nicotinamide effect, % at 10 µM. hit rate 0.68% among 130,000;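 active means inhibition above a set limit, placed 3 SD over the median of all compounds, cut at about 26% in these data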
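Test system – modified budding yeast, DeaD strain · Compound – single dose 10 µM compound, 0.25% DMSO · Times – culture preincubation 4 h, compound exposure 48 h, both 30 °C · Detection – optical density (absorbance) at 615 nm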
INS promoter inh – inhibitors of insulin promoter-driven GFP, primary screen, imaging, TRM-6 cells, eGFP reporter, cell count | inhibition, % at 2 µM | reporter expression induced with tamoxifen | hit rate 0.9% among 130,000;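 active means inhibition above the mean plus 3 SD, with well images judged a real hit on visual review, cut at about 60% in these data, passing the limit was not always enough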
A number is an active result; i = inactive; nt = no result given.

SMILES	MDM2 E3 inh	Measles CPE	RAM network inh	Yeast growth inh	Yeast life ext	INS promoter inh
CCc1ccccc1NC(=O)c1ccc(CN2CCC(Cc3ccccc3)CC2)cc1	i	i	i	i	i	i
CC(C)c1[nH]nc2c1C(c1cccnc1)C(C#N)=C(N)O2 (stereo not given)	i	43.7	i	i	i	i
O=C1Nc2cc3c(cc2Sc2ccccc21)OCCO3	i	i	i	i	i	90
O=C(Cc1ccc(-n2c(=O)c3ccccc3n(Cc3ccccc3Cl)c2=O)cc1)NCC1CCCO1 (stereo not given)	30.4	nt	i	nt	nt	i
COc1ccc(N(CC(=O)Nc2cccc(C(C)=O)c2)S(C)(=O)=O)cc1OC	i	92	i	i	i	i
COc1ccccc1NC(=O)c1sc2nc(-c3ccco3)ccc2c1N	i	i	i	i	i	i
O=C(O)C1CC=CCC1C(=O)NNc1ccccc1 (stereo not given)	i	nt	i	nt	nt	nt
NC(=S)N1CCCc2ccccc21	i	nt	nt	nt	nt	nt
CC(C)CC1NC(=O)N(CC(=O)Nc2ccccc2-c2ccccc2)C1=O (stereo not given)	i	nt	i	nt	nt	i
CCC(=NCc1ccc(Cl)c(Cl)c1)c1nc(-c2ccco2)oc1O	i	i	11	i	i	i
O=C(OCc1nnc(-c2ccc(Cl)cc2)o1)c1ccc(O)cc1	i	nt	i	nt	nt	i
Nc1nc(Sc2c([N+](=O)[O-])cc(C(F)(F)F)cc2[N+](=O)[O-])n[nH]1	i	nt	nt	nt	nt	nt
CCOC(=O)c1ccc(CNCc2ccccc2)cc1	i	i	i	i	i	i
CC1(C)COC(c2cccc(C3=NC(C)(C)CO3)n2)=N1	i	i	i	i	i	i
CS(=O)(=O)c1ccc(Sc2nc3ccccc3s2)c([N+](=O)[O-])c1	i	i	i	i	i	nt
O=C1CC(c2ccccc2)CC(O)=C1C=NCCN1CCN(C(=O)Nc2ccccc2)CC1 (stereo not given)	i	i	i	i	91.5	i
O=C1CC(NCCC2=CCCCC2)C(=O)N1c1cccc(Cl)c1Cl (stereo not given)	i	i	i	i	i	nt
COc1ccc(C(c2sc3nc(C)nn3c2O)N2CCC(C(N)=O)CC2)cc1OC (stereo not given)	i	i	i	i	i	80
COc1ccc(/C=C2\CC/C(=C\c3ccc(OC)c(OC)c3)C2=O)cc1OC	i	i	11.2	i	i	i
O=C1CCN(Cc2ccccc2)S(=O)(=O)c2ccccc21	40	nt	nt	nt	nt	nt
CC1CCN(c2nncc3ccccc23)CC1	i	i	i	i	30	nt
O=C1c2ccccc2C(=O)N1CCCCSc1nnnn1-c1ccccc1	i	i	9.3	i	i	nt
CCc1nnc(NC(=O)CSc2nc3ccc(OC)cc3[nH]2)s1	i	nt	i	nt	nt	nt
Cc1nc([N+](=O)[O-])c(Sc2nc3ccccc3n2C)n1Cc1ccccc1	i	i	i	i	i	i
Cc1cc(NC(=O)CSc2nc(C(C)C)nc3c2c(=O)n(C)c(=O)n3C)no1	33	i	i	i	i	nt
SMILES	MDM2 E3 inh	Measles CPE	RAM network inh	Yeast growth inh	Yeast life ext	INS promoter inh
O=[N+]([O-])c1cc(Oc2cccnc2)cc([N+](=O)[O-])c1	i	54.9	i	i	i	i
Cc1ccc(C)c(Nc2c([N+](=O)[O-])c(=O)oc3ccccc23)c1	i	nt	nt	nt	nt	nt
COC(=O)c1ccc(CSc2ccc3nnc(-c4cccc(F)c4)n3n2)o1	i	i	i	i	i	nt
O=[N+]([O-])c1cccc(-c2nc(-c3ccccc3)c(-c3cccs3)[nH]2)c1	i	i	8.5	i	i	i
N#CCC(CNc1ncc(C(F)(F)F)cc1Cl)OC(=O)c1ccc(Cl)cc1Cl (stereo not given)	i	i	9.6	i	i	i
CCCCCCOC(=O)C[N+](C)(C)CCOC1CC2CCC1(C)C2(C)C (stereo not given)	i	i	i	i	i	i
CCCCC1C(=O)CC[C@H]2[C@@H]1CC(=O)[C@@H]2C/C=C\CCCC(=O)O (stereo not given in full)	nt	i	i	i	50.0	i
O=C(CNC(=S)N(Cc1ccccc1)Cc1cccs1)NCc1ccc(F)cc1	i	nt	8.8	nt	nt	i
C=CCn1c(NS(=O)(=O)c2ccccc2)c(S(=O)(=O)c2ccc(C)cc2)c2nc3ccccc3nc21	i	i	11	i	i	i
CN1C(=O)c2oc3ccccc3c(=O)c2C1c1ccccn1 (stereo not given)	i	i	i	i	31	i
CC1=C(C(=O)Nc2ccccc2C)C(c2ccc(C)o2)n2c(s/c(=C/c3ccccc3)c2=O)=N1 (stereo not given)	i	i	i	i	i	77.4
CC1CCCN(C(=O)N2c3ccccc3Sc3ccccc32)C1 (stereo not given)	i	i	10.2	i	i	i
N#CCCSc1ccccc1NC(=O)c1ccc(S(=O)(=O)N2CCCC2)cc1	i	i	i	i	i	i
Nc1c(C(=O)NCc2ccc3c(c2)OCO3)c2nc3ccccc3nc2n1CCCN1CCOCC1	i	i	9.8	i	i	nt
N#Cc1c(SCC(N)=O)nsc1SCc1ccccc1Cl	i	i	i	i	i	i
COc1cccc(N2C(=O)C(Cc3c[nH]c4ccccc34)NC2=S)c1 (stereo not given)	i	i	i	i	i	i
Cc1onc(-c2ccccc2Cl)c1C(=O)Nc1ccc(-c2nnc3n2CCCCC3)cc1	i	i	i	i	i	i
COc1ccc(-c2nc3ccccc3c(=O)n2N)cc1	i	i	i	i	i	i
COc1ccc(-c2nnc(N)s2)cc1	i	i	i	i	i	75
O=C(CCC(=O)NCCCc1ccccc1)NCCCc1ccccc1	i	i	i	i	i	i
O=c1c([N+](=O)[O-])cc(C(F)(F)F)cn1Cc1c(Cl)cccc1Cl	i	i	i	i	i	i
COc1ccc(NCc2nc3ccccc3n2CCOc2ccc(C)cc2)cc1	i	i	i	92.3	i	i
COc1cc(/C=C(\C#N)C(=O)NCC2CCCO2)ccc1OC(C)C (stereo not given)	i	i	i	i	i	70
CC(C)c1ccc(C2C3CSCC=C3C(C#N)=C(N)C2(C#N)C#N)cc1 (stereo not given)	i	i	i	i	29	i
COc1ccccc1CNC(=O)c1c(N)n(CCCN2CCOCC2)c2nc3ccccc3nc12	i	i	i	i	i	i
CCc1cc2ccc(C)cc2nc1SCC(=O)Nc1cc(OC)c(OC)cc1C(=O)O	i	i	i	i	i	i
CCOc1ccccc1C(=O)Nc1ccccc1-c1ccccc1	i	i	9.6	i	i	i
O=C(c1ccco1)N(Cc1cccc([N+](=O)[O-])c1)c1ccc(Br)cc1	nt	nt	9.3	nt	nt	nt
